Compound activity (PubChem)
Shown are actives, neighbours in structure and some others; about 0.77% of the full set was active somewhere.
bIAP inhibitor: blocks bovine intestinal alkaline phosphatase activity. inhibition, % at 20 µM. 190,000 tested, under 10 active. purified bovine IAP, CDP-star luminescence, 30 min. AID 1019;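 active = over 50% inhibition of intestinal alkaline phosphatase at 20 µM in the single-dose screen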
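System: Purified bovine intestinal alkaline phosphatase (IAP) enzyme | Input: IAP diluted 1/65,000,000 in the well | Also added: CDP-star chemiluminescent phosphatase substrate, 30 µM final | Dosing: 20 µM single dose | Times: Enzyme reaction for 30 min at room temperature | Detection: Luminescence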
mIAP block: mouse IAP inhibition | purified mouse IAP, CDP-Star luminescence, 30 min | inhibition, % at 10 µM | 330,000 compounds, 0.2% hits;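 active = inhibition of at least 40% at 10 µM in the primary screen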
hIAP inh: blocks human intestinal alkaline phosphatase; inhibition, % at 10 µM; purified IAP, CDP-Star luminescence, 30 min; 330,000 compounds, 0.12% hits; P09923;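 active = inhibition reaching a set limit with compound at 10 µM in the primary screen, cut at about 35% in these data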
Target sequence (P09923 whole entry, looked up): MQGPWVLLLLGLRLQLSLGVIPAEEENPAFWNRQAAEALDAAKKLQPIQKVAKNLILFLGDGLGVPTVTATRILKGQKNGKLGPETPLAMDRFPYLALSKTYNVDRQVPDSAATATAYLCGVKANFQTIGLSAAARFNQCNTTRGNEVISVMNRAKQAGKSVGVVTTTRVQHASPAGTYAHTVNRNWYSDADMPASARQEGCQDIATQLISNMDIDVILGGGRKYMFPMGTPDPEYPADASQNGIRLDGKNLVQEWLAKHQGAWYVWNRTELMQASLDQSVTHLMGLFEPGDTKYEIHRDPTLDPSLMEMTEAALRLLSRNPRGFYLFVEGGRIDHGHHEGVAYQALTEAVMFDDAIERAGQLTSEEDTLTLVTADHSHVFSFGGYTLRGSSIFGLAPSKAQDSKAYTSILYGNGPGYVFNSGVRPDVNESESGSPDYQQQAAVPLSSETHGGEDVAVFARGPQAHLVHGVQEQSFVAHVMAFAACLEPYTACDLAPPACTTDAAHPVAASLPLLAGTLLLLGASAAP
bIAP activator: increases bovine intestinal alkaline phosphatase activity. 200,000 compounds, 0.17% hits. activation factor at 20 µM. purified bovine IAP, CDP-star luminescence, 30 min; active compounds read high; fold of DMSO-control signal, blank-subtracted. AID 1016;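 active = activation factor of 2 or more at 20 µM, a signal rise over negative controls twice the positive control's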
hIAP activ: increases human intestinal alkaline phosphatase activity | activation factor at 10 µM | 330,000 compounds, 0.16% hits | AID 2524 | purified human IAP, CDP-Star luminescence, 30 min; active compounds read high; 1 = vehicle-only enzyme, 0 = enzyme-free background;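 active = activation factor of the enzyme at least 2-fold when tested at 20 µM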
mIAP activ: increases mouse intestinal alkaline phosphatase activity; muIAP, CDP-Star luminescence, 30 min; active compounds read high; 1 = vehicle-only enzyme signal, 0 = enzyme-free wells; activation factor at 10 µM; 330,000 compounds, 0.24% hits;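 active = activation factor of at least 2 at 20 µM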
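System: mouse IAP enzyme. Reagent: CDP-Star chemiluminescent phosphatase substrate. Benchmarks: DMSO wells, no-enzyme wells. Times: 30 min enzyme-substrate-compound incubation at room temperature. Detection: luminescence from enzymatic CDP-Star hydrolysis. Doses: test compounds delivered from DMSO solution.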
hIAP act conf: human IAP activation confirmation. shares compounds with hIAP activ. purified IAP, CDP-Star luminescence, 30 min; active compounds read low. activation (%Activity, negative = activation), % at 8.3 µM. 880 compounds, 10% hits. AID 434926;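 active = at least twofold enzyme activation in any of six single-dose repeats, which the averaged readout prints as negative percent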
Each line names hits and unclear results; the compound was inactive in the other large screens (follow-up assays come after a bar, where shown).

O=C(Nc1cccc(-c2nc3ccccc3o2)c1)c1ccc(N2C(=O)C3C4C=CC(C4)C3C2=O)cc1 (centres undefined)	none
c1ccc(Sc2ncccn2)nc1	none (no result: bIAP inhibitor, bIAP activator)
N#C/C(=C(\O)c1ccco1)c1ccccn1	hIAP activ 2.1 | hIAP act conf inactive
CC(Cc1cccs1)NC(=S)Nc1ccc(Cl)c(Cl)c1 (centres undefined)	mIAP activ 2
CCc1ccc(-n2c(SCC(=O)Nc3cc(C)[nH]n3)nc3[nH]ncc3c2=O)cc1	hIAP activ 2.2 | hIAP act conf inactive
Cc1ccc(S(=O)(=O)N(C)C)cc1NC(=S)NC12CC3CC(CC(C3)C1)C2	none (no result: bIAP inhibitor, mIAP block, hIAP inh, hIAP activ, mIAP activ)
CC1=C(C(=O)OCC2CCCO2)C(c2ccc(Cl)cc2)NC(=O)N1 (centres undefined)	none
O=C(Nc1ccc(S(=O)(=O)N2CCCCC2)cc1)c1ccccc1Cl	none
COc1cccc(/C=N/Nc2ccc([N+](=O)[O-])cc2)c1O	hIAP inh 37 (no result: bIAP inhibitor, bIAP activator) | hIAP act conf inactive
Cc1cc(C(=O)NNS(=O)(=O)c2cc(C(=O)O)ccc2Cl)c(C)n1-c1ccccc1	none (no result: bIAP inhibitor, bIAP activator)
COc1cc(/C=C2\C(=O)N(c3ccc(NC(C)=O)cc3)N=C2c2ccccc2)ccc1O	hIAP inh 37 | hIAP act conf inactive
Clc1ccc(-c2nc(-c3ccccn3)no2)cc1Cl	hIAP activ 2.1 | hIAP act conf inactive
COc1cccc(C(C)NC(=S)NCc2ccc(Cl)cc2)c1 (centres undefined)	mIAP activ 2.5
COc1cccc(/C=N/NC(=O)CNC(=O)c2ccncc2)c1O	hIAP activ 2.2 (no result: bIAP inhibitor, bIAP activator) | hIAP act conf inactive
O=C(O)c1ccccc1-n1ncc2c1/C(=C/c1ccc(Cl)cc1)CC2	none (no result: bIAP inhibitor, bIAP activator)
O=C(c1cc(-c2ccncc2)nc2ccccc12)N1CCN(c2ncccn2)CC1	none (no result: bIAP inhibitor, bIAP activator)
Cc1cc(OCCCCn2ccnc2)cc(C)c1Cl	bIAP activator 16
CCCCNC(=S)Nc1ccc(Oc2ccccc2)cc1	mIAP activ 2.35
COc1ccc(OC)c(C2CC(=O)N3CN(c4ccccc4)CSC3=C2C#N)c1 (centres undefined)	none
COc1ccc(/C=C/CN2CCC(n3nccc3NC(=O)C3CCCC3)CC2)cc1	hIAP activ 2.09 (no result: bIAP inhibitor, bIAP activator) | hIAP act conf inactive
CCCCNC(=S)NNC(=O)c1ccco1	hIAP inh 43.7 | hIAP act conf inactive
O=C1CN(C(=O)CNC(=O)c2ccc(Cl)cc2Cl)CCN1	none (no result: bIAP inhibitor, bIAP activator)
CCOc1cc(/C=C2\NC(=S)N(c3c(C)n(C)n(-c4ccccc4)c3=O)C2=O)ccc1O	mIAP block 42
CCCCn1c(N)c(N(CCOC)C(=O)C2CCN(C(=O)c3ccccc3C)CC2)c(=O)[nH]c1=O	none (no result: bIAP inhibitor, bIAP activator)
Cc1c(Cl)cnc(NC(=O)COC(=O)CCc2nc3ccccc3s2)c1Cl	none
CCN1/C(=C/c2ccc3cc(C)ccc3[n+]2CC)Sc2ccc3sccc3c21	mIAP block 43.4, hIAP inh 35.2 (no result: bIAP inhibitor, bIAP activator) | hIAP act conf inactive
Cc1ccc(S(=O)(=O)Nc2ccc(-c3nc4cc(NS(=O)(=O)c5ccc(C)cc5)ccc4o3)cc2)cc1	none (no result: mIAP block, hIAP inh, hIAP activ, mIAP activ)
Cc1ccccc1OCc1nc2c3cnn(C)c3ncn2n1	none
COc1ccc(Cl)c(N2CCN(CCCNC(=O)Nc3ccc(C)cc3)CC2)c1	bIAP activator 2.2
Cc1c(Cl)cccc1NC(=O)NC1CCCCC1	none
COc1ccc(CCNC(=O)c2cc(-c3cc(Cl)ccc3O)n[nH]2)cc1OC	hIAP activ 2.3 (no result: bIAP inhibitor, bIAP activator) | hIAP act conf inactive
COc1cc(CNCc2ccccn2)ccc1OCc1ccc(Cl)cc1	none
COc1ccccc1NC(=S)NCCC(c1ccccc1)c1ccccc1	mIAP activ 2.1
Cc1cc(C)c(NC(=O)CCN2C(=O)c3ccccc3S2(=O)=O)c(C)c1	none (no result: bIAP inhibitor, bIAP activator)
C/C=C1\C(OC2OC(CO)C(O)C(O)C2O)OC=C(C(=O)OC)C1CC(=O)OCC1C(C)C(OC(=O)CC2C(C(=O)OC)=COC(OC3OC(CO)C(O)C(O)C3O)/C2=C\C)CC1C(CO)CO (centres undefined)	none
O=C(COc1ccc(Cl)cc1Br)NC(=O)NCc1ccccc1	bIAP activator 6.5
Cc1ccc(-c2cc(C(=O)N/N=C/c3ccccc3O)n[nH]2)o1	hIAP activ 3.14 (no result: bIAP inhibitor, bIAP activator) | hIAP act conf inactive
O=C(NC(=S)NNC(=O)c1ccccc1O)c1cccs1	hIAP activ 2.02 (no result: bIAP inhibitor, bIAP activator) | hIAP act conf inactive
Cc1ccc(-n2ncc3c(NNC(=O)c4ccco4)ncnc32)cc1Cl	hIAP activ 2.9 (no result: bIAP inhibitor, bIAP activator) | hIAP act conf inactive
Cc1ccc(NC(=O)COC(=O)Cc2c[nH]c3ccccc23)cc1F	none (no result: bIAP inhibitor, bIAP activator)
S=C(NCC1CCCCC1)Nc1ccc(Oc2ccccc2)cc1	mIAP activ 3.26
CCCCCCCn1c(=N)n(CC(=O)c2ccco2)c2ccccc21	hIAP inh 37 | hIAP act conf -50
Cc1cc(C)cc(CC(Cc2nc3ccccc3[nH]2)c2nc3ccccc3[nH]2)c1 (centres undefined)	bIAP activator 5.2, hIAP activ 2.12 | hIAP act conf -322.6
COCc1ccc(CN2CCC(n3nccc3NC(=O)CCCc3ccccc3)CC2)o1	none (no result: bIAP inhibitor, bIAP activator)
Cc1ccccc1CN1CCC(CNC(=O)Nc2ccc(F)cc2F)CC1	none (no result: bIAP inhibitor, bIAP activator)
C[C@H]1CN([C@@H](C)CO)C(=O)c2cccc(NC(=O)c3ccc(-c4nccs4)cc3)c2O[C@@H]1CN(C)C(=O)NC1CCCCC1	none (no result: bIAP inhibitor, bIAP activator)
CN(C)c1ccc(/C=C/c2ccc3ccccc3[n+]2C)cc1	mIAP block 42
O=C(O)Cn1nnc(-c2cccs2)n1	none
N#CC(C#N)=NNc1ccc([N+](=O)[O-])cc1	hIAP inh 35 (no result: bIAP inhibitor, bIAP activator) | hIAP act conf inactive
N#CCC(=O)Nc1ccc(C(=O)NNC(=S)NC2CCCCC2)cc1	none (no result: bIAP inhibitor, bIAP activator)
COc1ccc(C)cc1NC(=O)CCS(=O)(=O)c1cc2c(cc1Cl)NC(=O)CO2	none (no result: bIAP inhibitor, bIAP activator)
CCN(CC)S(=O)(=O)c1ccc(N2CCOCC2)c(NC(=O)CC2OC(=O)c3ccccc32)c1 (centres undefined)	none (no result: bIAP inhibitor, bIAP activator)
CCCCn1c(-c2ccco2)nc2ccccc2c1=O	none
Cc1cc(C)c(S(=O)(=O)Nc2ccc(O)cc2)cc1C	none
CCN(CC)c1ccc(/C=N/NC(=O)c2nnn(-c3nonc3N)c2C(C)C)c(O)c1	hIAP activ 2 (no result: bIAP inhibitor, bIAP activator) | hIAP act conf inactive
O=C(CN1CCN(C(=O)C2COc3ccccc3O2)CC1)Nc1ccccc1 (centres undefined)	hIAP inh 40 (no result: bIAP inhibitor, bIAP activator) | hIAP act conf inactive
Cc1ccc(C(=O)NC(=S)NNC(=O)c2ccccc2O)cc1	hIAP activ 2.39 (no result: bIAP inhibitor, bIAP activator) | hIAP act conf inactive
Cc1cccc(-n2ncc3c(NNC(=O)c4ccco4)ncnc32)c1	hIAP activ 3.5 (no result: bIAP inhibitor, bIAP activator) | hIAP act conf -74
O=C(NN1C(=O)/C(=C/c2ccc(O)c([N+](=O)[O-])c2)SC1=S)c1ccccc1Cl	hIAP inh 35 | hIAP act conf inactive
CCOc1cccc(/C=N/NC(=O)c2cc(-c3cccn3C)n[nH]2)c1O	hIAP activ 2.6 | hIAP act conf inactive
O=C1CC(c2ccccc2)c2c(O)cc(O)cc2O1 (centres undefined)	none
O=C(N/N=C/c1ccc(F)cc1)c1cc(-c2ccccn2)nc2ccccc12	none (no result: bIAP inhibitor, bIAP activator)
COc1ccccc1NC(=S)NCCSc1ccc(Cl)cc1	none
COc1ccccc1COC(=O)C(NC(=O)c1ccc(C)cc1)C(C)C (centres undefined)	none (no result: bIAP inhibitor, bIAP activator)
